RanGTP-Impb inh = inhibitors of RanGTP-importin-beta interaction, primary screen, biochemical, FRET, CFP-Ran, YFP-importin-beta, homogeneous; cell-free CFP-Ran/YFP-importin-beta FRET ratio; inhibition, % (no concentration beside the values); 300,000 tested, 1.1% active; AID 2216;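 active = more than half of the replicate wells show a fall in the fluorescence ratio signal beyond about 16%, limit read from the data, passing the limit was not always enough; inconclusive = exactly half of the replicate wells pass the set limit; inactive = fewer than half of replicates pass the limit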
Wee1 degr inh = human Wee1 degradation inhibition, primary screen | AID 1321 | reporter increase, % at 5 µM | P30291 | 220,000 tested, 1.2% active | HeLa Luc-Wee1K328M stability, luciferase luminescence; 100% = proteasome inhibitor MG132 effect;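 active = activation above the mean of all tested compounds plus 3 SD, set per screening run, cut at about 8.8% in these data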;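 also: cells exposed to compound for 20 h before luminescence read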
AI-2 QS mod = modulates the Vibrio harveyi AI-2 quorum sensing system; Vibrio harveyi JMH597 AI-2 luminescence/OD600 ratio, 9 h; active compounds read low; strain lacks LuxN and CqsS sensors; 0 = neutral-control median; activity change, % at 7.5 µM; 300,000 tested, 0.4% active; AID 2094; in the data active = activity change below about -75%, passing the limit was not always enough; inconclusive = no clear call, values can overlap the other calls;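 also: luminescence divided by OD600 gain over 9 h not by final OD600 alone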
KLK7 zymogen act = activators of human kallikrein-7 zymogen; activation, % at 7 µM; P49862; purified proKLK7, EDANS-DABCYL substrate fluorescence; 100% is mature enzyme control, 0% vehicle; 370,000 tested, 0.9% active; AID 652039;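 active = activation above the mean of all tested compounds plus 3 SD, computed per campaign excluding outliers beyond control limits, cut at about 13% in these data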
Runt-CBFb FRET = inhibitors of human RUNX1 Runt domain binding to CBFb; inhibition, % at 20 µM; 220,000 tested, 0.46% active; Cerulean-Runt/Venus-CBFb FRET ratio 530/480, 1 h; Q01196+Q13951;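 active = inhibition over about 50% at 20 µM in the single-dose screen, limit read from the data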
Target sequence (Q01196 whole entry, looked up, the tested form may be a part): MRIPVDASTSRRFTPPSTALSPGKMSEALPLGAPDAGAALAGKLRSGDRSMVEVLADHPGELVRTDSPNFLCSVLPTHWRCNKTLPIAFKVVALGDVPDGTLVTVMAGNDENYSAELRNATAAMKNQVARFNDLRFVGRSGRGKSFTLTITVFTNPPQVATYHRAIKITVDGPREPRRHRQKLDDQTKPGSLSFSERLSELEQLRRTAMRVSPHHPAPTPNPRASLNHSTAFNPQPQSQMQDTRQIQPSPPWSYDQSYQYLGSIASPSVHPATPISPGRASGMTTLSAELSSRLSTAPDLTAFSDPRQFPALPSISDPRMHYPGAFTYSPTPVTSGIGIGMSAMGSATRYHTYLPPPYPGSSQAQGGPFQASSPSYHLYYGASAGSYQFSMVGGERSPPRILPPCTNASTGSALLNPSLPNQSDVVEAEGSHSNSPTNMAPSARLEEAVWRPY
Target sequence (Q13951 whole entry, looked up, the tested form may be a part): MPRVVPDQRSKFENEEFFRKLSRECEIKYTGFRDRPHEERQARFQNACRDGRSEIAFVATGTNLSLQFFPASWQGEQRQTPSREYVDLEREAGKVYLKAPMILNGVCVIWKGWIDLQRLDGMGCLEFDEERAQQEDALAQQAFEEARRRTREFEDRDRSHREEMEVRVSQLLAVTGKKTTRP
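System: Cerulean-labeled Runt domain protein | Quantity: 100 nM of each labeled protein | Schedule: 1 h compound exposure, room temperature | Detection: Fluorescence energy transfer, 422 nm excitation, 530/480 nm emission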
Runt-SMMHC FRET = Runt domain-CBFb-SMMHC interaction inhibition; Q01196+Q13951; Cerulean-Runt/Venus-CBFb-SMMHC FRET ratio 530/480, 1 h; inhibition, % at 20 µM; 220,000 tested, 0.74% active; AID 1434;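 active = mean inhibition across duplicate retests at 20 µM reaching about 50%, limit read from the data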;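 also: inhibitors lower the FRET ratio by blocking Runt binding to CBFb-SMMHC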
A number is an active result; i = inactive; ? = inconclusive; nt = no result given. A selection: hits, their analogues and other compounds. The true share with any hit is near 2.9%.

SMILES	RanGTP-Impb inh	Wee1 degr inh	AI-2 QS mod	KLK7 zymogen act	Runt-CBFb FRET	Runt-SMMHC FRET
CCC(c1nnnn1Cc1ccc(OC)cc1)N(CCCO)Cc1cc2cc3c(cc2[nH]c1=O)OCO3 (configuration not stated)	i	9.2	i	i	i	i
COc1ccc(N=CC=C2OC(C)(C)C(C)(C)O2)cc1OC	15	i	i	i	i	i
Cc1ccc(NC(=O)CN2C(=O)S/C(=C\c3ccc(-c4cccc(C(=O)O)c4C)o3)C2=O)cc1	42	i	i	nt	i	i
COCc1[nH]nc2c1C(c1ccc3c(c1)OCO3)N(Cc1ccccc1)C2=O (configuration not stated)	nt	nt	nt	i	nt	nt
CC(C)[C@@H](N)C(=O)N/N=C/c1ccc2ncccc2c1	i	18	i	i	i	i
CC1CCc2nc(NC(=O)C3CCCO3)sc2C1 (configuration not stated)	i	9.7	i	i	i	i
COC(=O)c1ccccc1N1CCS(=O)(=O)CC1	i	i	i	i	i	i
Cc1cc(N(C)Cc2ccccc2)nc(-c2ccccc2)n1	i	i	i	i	i	i
CCCCn1cnc(C(=O)OCC)c1N	i	i	i	i	i	i
CCC(NC(=O)c1ccccc1NC(=O)c1ccccc1)C(=O)NNC(=O)c1cccnc1 (configuration not stated)	i	i	i	i	i	i
CCNC(=O)N(C)[C@H]1C[C@@H](c2ccccc2)N(C(C)=O)C[C@H]1CO	nt	nt	nt	i	nt	nt
Cc1ccc([C@H]2C[C@H](O)[C@@H](n3cc(-c4ccc(F)cc4)nn3)CN2C(=O)C2CCCCC2)cc1	nt	nt	nt	i	nt	nt
Cc1cccc2cc(C#N)c(NCc3ccccc3)nc12	?	i	i	i	i	i
O=[N+]([O-])c1cccn2cc(-c3ccc(Br)cc3)nc12	i	9.8	i	i	i	i
COc1ccc(NC(=O)CSc2nc3ncccc3[nH]2)cc1OC	i	11	i	i	i	i
Cc1ccc(CNC(=O)c2cc3c(=O)n4cccc(C)c4nc3n(CC3CCCO3)c2=N)cc1 (configuration not stated)	nt	nt	nt	nt	i	i
O=C(O)c1ccc(Nc2c3ccccc3nc3ccccc23)cc1	20	nt	i	i	nt	nt
Cc1cc(/C=C2\SC(=S)N(C)C2=O)c(C)n1-c1ccccc1O	44	nt	i	i	nt	nt
CCc1nnc(NC(=O)c2sc3nc4c(cc3c2N)CCCCCC4)s1	i	i	i	i	i	61
N#Cc1c(N)n(CCOC(=O)c2cccc(Br)c2)c2nc3ccccc3nc12	?	i	i	i	i	51
CCOc1ccc(C(=O)N(CN2CCCC2=O)c2ccccc2)cc1	i	13	i	i	i	i
COc1ccc(-c2nnc(SCC(=O)Nc3ncc(C)s3)n2-c2ccccc2)cc1OC	i	9.9	i	i	i	i
O=C(OCC(O)CO)c1ccccc1Nc1ccnc2cc(Cl)ccc12 (configuration not stated)	nt	nt	nt	i	nt	nt
O=C(CN1C(=O)COc2ccc(S(=O)(=O)N3CCCCC3)cc21)NCc1ccc(F)cc1	51	nt	i	i	nt	nt
CN(C)S(=O)(=O)c1ccc(NC(=O)CCCNC(=O)c2ccc(Cl)cc2)cc1	i	nt	i	i	nt	nt
SMILES	RanGTP-Impb inh	Wee1 degr inh	AI-2 QS mod	KLK7 zymogen act	Runt-CBFb FRET	Runt-SMMHC FRET
COCCCNc1nc2nonc2nc1N1CCN(Cc2cccc(C)c2)CC1	i	i	i	i	i	82
COc1cc(C(=O)OCC(=O)NC(=O)C2CCCCC2)ccc1OC(F)F	i	9.8	i	i	i	i
O=c1oc2cc(OCc3c(F)cccc3Cl)ccc2cc1-c1ccccn1	i	i	i	i	nt	nt
N=c1c(S(=O)(=O)c2ccccc2)cc2c(=O)n3ccccc3nc2n1CC1CCCO1 (configuration not stated)	nt	i	nt	i	105	61
Cc1ccccc1-n1nc2c(c1NC(=O)c1cc3ccccc3oc1=O)CS(=O)(=O)C2	17	i	nt	i	i	i
COc1ccc(C2C(C(=O)N3CCOCC3)CC(=O)N2c2ccc(OC)cc2)cc1 (configuration not stated)	nt	nt	nt	i	nt	nt
CCOC(=O)c1cc2c(ccc3ccccc32)oc1=O	?	i	i	i	85	92
O=C(OCc1nc2ccccc2s1)c1cc2ccccc2oc1=O	i	i	i	i	i	i
CCN(CC)C(=O)C1CC(=O)N(c2ccc(F)c(Cl)c2)C1 (configuration not stated)	i	i	i	i	i	i
CSc1ccccc1C(=O)NC1CCCC1	i	8.9	i	i	i	i
CCOC(=O)c1cccc(OS(=O)(=O)Cc2ccccc2)c1	i	nt	i	i	nt	nt
Cc1cc2cc(CNC(=S)NC3CCCCC3)ccc2[nH]1	i	9.9	i	i	i	i
CN1/C(=C\C(=O)c2ccco2)C(C)(C)c2ccccc21	i	i	i	i	i	79.1
CCOc1ccc(-c2c(C)n([O-])c3c([n+]2=O)CCCCC3)cc1	i	8.9	i	i	i	i
CC1CCc2c(C(=O)Nc3ccccn3)csc2C1 (configuration not stated)	i	i	i	i	i	i
C[C@H]1O[C@@H](n2cc(F)c(=O)[nH]c2=O)[C@H](O)[C@@H]1O	i	nt	-82.8	i	nt	nt
CC(C)CC1C(C#N)=C(N)SC(N)=C1C#N	41	i	i	i	i	i
c1cc2c(cc1C1CCCCC1)c1c3n2CCN=C3CCC1	i	i	i	i	i	i
Nc1c(C(=O)NCc2ccco2)c2nc3ccccc3nc2n1CCc1ccc(F)cc1	58	i	i	i	i	i
C=CCn1c(SCC(=O)NC2CCS(=O)(=O)C2)nc2scc(C3CC3)c2c1=O (configuration not stated)	i	9.7	i	i	i	i
CC(O)(c1cccnc1)c1nc(-c2ccoc2)cs1 (configuration not stated)	nt	nt	nt	i	nt	nt
CC1CN(c2sc(S(C)(=O)=O)nc2S(=O)(=O)c2ccc(Cl)cc2)CC(C)O1 (configuration not stated)	16	nt	i	i	nt	nt
O=C(COC(=O)Cc1n[nH]c(=O)c2ccccc12)Nc1ccc(Cl)cc1F	i	8.9	i	i	i	i
COc1cccc(NC(=O)COc2ncnc3sc(C)c(C)c23)c1	i	i	-76	i	i	i
O=C(Nc1sc2c(c1C(=O)O)CCC2)c1ccco1	i	i	i	i	i	i
O=C1CCN(Cc2ccc(O)cc2)CCN1CCO	i	nt	i	i	nt	nt
Cc1ccc(S(=O)(=O)c2cc3c(=O)n4cc(C)ccc4nc3n(CC3CCCO3)c2=N)cc1 (configuration not stated)	nt	nt	nt	nt	86	90
N=c1c(S(=O)(=O)c2ccc(Cl)cc2)cc2c(=O)n3ccccc3nc2n1Cc1ccco1	96	nt	i	i	nt	nt
CCN1C(=O)/C(=C/N2CCc3ccccc32)SC1=S	28	i	i	nt	i	i

High-throughput results from PubChem BioAssay.
